The values that follow come from ChEMBL document CHEMBL4414568, “Development of Novel Irreversible Pyruvate Kinase M2 Inhibitors” (J Med Chem, 2019).

In one series the test system is MDA-MB-231. Description: Antiproliferative activity against human MDA-MB-231 cells assessed as reduction in cell viability incubated for 24 hrs by MTT assay. Format: functional, cell-based. To be noted: MDA-MB-231, 24 h. The method, boiled down:
(§1)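 Cells seeded at 3,500 per well in 10% FBS and left overnight, then exposed to test agent or vehicle in 5% FBS for 24 h. MTT added for 1 h, then medium swapped for DMSO and absorbance read at 560 nm. Viability given as percent of vehicle-treated control. Run in triplicate.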
In general terms: Tetrazolium dyes change colour on reduction, which living cells bring about.

The next series has as its system NCI-H157. Description: Antiproliferative activity against human NCI-H157 cells assessed as reduction in cell viability incubated for 24 hrs by MTT assay. Type of series: functional, cell-based. The note with it: NCI-H157, 24 h. The method, boiled down: as §1
In series [1] the target is T1, ATP-citrate synthase (Homo sapiens) (UniProt P53396).
T1 sequence (whole entry): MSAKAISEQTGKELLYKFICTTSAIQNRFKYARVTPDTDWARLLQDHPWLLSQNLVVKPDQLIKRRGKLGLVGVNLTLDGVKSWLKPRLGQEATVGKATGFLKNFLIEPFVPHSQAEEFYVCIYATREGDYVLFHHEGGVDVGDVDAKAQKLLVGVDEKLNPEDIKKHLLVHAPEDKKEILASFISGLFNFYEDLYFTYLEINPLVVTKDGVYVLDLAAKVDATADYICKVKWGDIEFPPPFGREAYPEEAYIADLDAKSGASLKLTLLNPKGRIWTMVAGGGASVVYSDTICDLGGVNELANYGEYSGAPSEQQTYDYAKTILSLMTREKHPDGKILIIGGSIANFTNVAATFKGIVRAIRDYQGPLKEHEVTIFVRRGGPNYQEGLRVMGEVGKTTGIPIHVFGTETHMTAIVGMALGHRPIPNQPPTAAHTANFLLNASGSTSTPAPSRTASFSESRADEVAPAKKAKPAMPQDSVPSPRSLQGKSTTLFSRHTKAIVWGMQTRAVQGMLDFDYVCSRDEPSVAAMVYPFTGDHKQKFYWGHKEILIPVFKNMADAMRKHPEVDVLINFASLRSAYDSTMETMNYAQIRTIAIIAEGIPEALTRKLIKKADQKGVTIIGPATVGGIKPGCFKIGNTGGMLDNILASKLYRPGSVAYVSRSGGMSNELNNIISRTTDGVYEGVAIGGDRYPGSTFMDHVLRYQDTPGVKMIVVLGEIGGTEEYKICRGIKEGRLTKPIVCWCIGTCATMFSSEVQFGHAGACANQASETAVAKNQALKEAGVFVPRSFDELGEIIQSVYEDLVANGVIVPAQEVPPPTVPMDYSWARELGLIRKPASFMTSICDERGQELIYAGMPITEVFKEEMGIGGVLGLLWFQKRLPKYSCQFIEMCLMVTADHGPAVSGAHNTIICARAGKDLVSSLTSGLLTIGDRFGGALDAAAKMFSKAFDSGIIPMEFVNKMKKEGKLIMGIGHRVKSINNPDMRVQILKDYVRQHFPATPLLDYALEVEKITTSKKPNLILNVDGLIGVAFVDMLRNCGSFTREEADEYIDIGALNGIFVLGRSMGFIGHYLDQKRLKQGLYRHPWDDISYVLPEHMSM
Description: Binding affinity to ACYL in human PC9 cells incubated for 1 hr by ABPP-SILAC assay. Type of series: cell-based. The method, boiled down:
(§2)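 PC-9 cells passaged at least six times in SILAC DMEM with 10% dialyzed FBS plus 100 µg/mL light or 13C/15N-labeled Arg/Lys. Heavy cells got ABPP probe (1 µM) and light cells DMSO, 1 h at 37 °C. Cells mixed 1:1, sonicated, spun at 100,000g, protein normalized to 1 mg/mL. Click biotin-azide, streptavidin bead pulldown 16 h at 4 °C, SDS-PAGE, on-bead trypsin digestion, LC-MS/MS.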

For a further series, the system named is Mus musculus. Description: In vivo inhibition of PKM2 in human PC9 cells xenografted in athymic nude mouse assessed as reduction in STAT3 expression at 10 mg/kg, ip administered once daily for 25 days measured post-last dose by Western blot analysis. Format: functional, organism-based. Put shortly: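 Tumors from PC-9 xenograft nude mice given 10 mg/kg i.p. daily or vehicle for 25 days (n = 8 per group) were lysed for Western blots of PKM2, EGFR, Stat3 and β-catenin. Bands quantified by ImageJ and normalized to GAPDH.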

For series [2], the target named is T2, Pyruvate kinase PKM (Homo sapiens, UniProt P14618). The series can be described thus: Inhibition of PKM2 in human PC9 cells assessed as reduction in STAT3 phosphorylation incubated for 24 hrs by Western blot analysis. Type of series: cell-based. Put shortly:
(§3)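 PC-9 cells seeded at 5 × 10^5 cells/mL; after 24 h given 0–1 µM compound or DMSO for 24 h. Lysates run on 10% SDS-PAGE, transferred to nitrocellulose, probed for PKM2, EGFR, p-STAT3, STAT3, p-β-catenin, β-catenin and β-actin with HRP secondaries, ECL detection.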

The test system of a further series is LNCaP. Description: Antiproliferative activity against human LNCAP cells assessed as reduction in cell viability incubated for 24 hrs by MTT assay. Format: functional, cell-based. The method, boiled down:
as §1

The test system of series [3] is PC-9. Description: Down regulation of PKM2 expression in human PC9 cells incubated for 24 hrs by Western blot analysis. Format: functional, cell-based. Put shortly: as §3
(In western blotting, separated proteins are transferred to a membrane and probed.)

Series [4] deals with T2, Pyruvate kinase PKM. Description: Binding affinity to recombinant human N-terminal His6-tagged PKM2 expressed in Escherichia coli BL21 (DE3) assessed as Cys326-adduct formation by NanoLC-MS/MS analysis. Put shortly: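 In-house His-tag PKM2 from E. coli BL21(DE3), purified by Ni-NTA then Superdex 200, treated with compound. Reduced with 30 mM DTT at 37 °C for 1 h, alkylated with 30 mM iodoacetamide for 1 h in the dark, trypsin 1:30 w/w overnight at 37 °C. Digests from 6 experiments pooled, 48 nanoLC-MS/MS runs in data-dependent mode, Orbitrap MS1.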

Series [5] deals with T2, Pyruvate kinase PKM. The series can be described thus: Binding affinity to PKM2 in human PC9 cells incubated for 1 hr by ABPP-SILAC assay. Format: cell-based. Put shortly:
as §2

Series [6] has as its target T2, Pyruvate kinase PKM. The series can be described thus: Inhibition of PKM2 in human PC9 cells assessed as reduction in beta-catenin phosphorylation at 0.5 uM incubated for 24 hrs by Western blot analysis. Format: cell-based. The method, boiled down: as §3
Series [7] has as its system PC-9. Description: Induction of basal oxygen consumption rate in human PC9 cells at 0.25 to 1 uM measured after 4 hrs in absence of glucose by seahorse XF96 flux analyser based assay. Format: functional, cell-based. The method, boiled down: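 PC-9 cells, 5 × 10^4 per well, seeded 24 h ahead, then treated with DMSO or compound at 0.25, 0.5 or 1 µM for 4 h at 37 °C. Cells held 1 h without CO2 in glycolysis medium. Seahorse glycolysis stress test with serial injections of 10 mM glucose, oligomycin and 50 mM 2-DG; ECAR and OCR recorded together. Six wells per point.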

In series [8] the test system is PC-9. Description: Antitumor activity against human PC9 cells xenografted in athymic nude mouse assessed as reduction in tumor volume at 10 mg/kg, ip administered once daily for 25 days measured post-last dose. Type of series: functional, organism-based. Put shortly:
(§4)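 Female nude mice, 6 weeks old, given s.c. 1 × 10^6 PC-9 cells in Matrigel (1:1). From day 7, once-daily i.p. vehicle or 10 mg/kg compound in sterile water with 0.5% methylcellulose and 0.1% Tween-80, n = 8 per group, for 25 days. Tumor volume and body weight followed, tumors weighed at end.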
On the technique in general: Xenograft models place foreign cells or tissue in a host animal.

Series [9] is described as follows: Toxicity in athymic nude mouse xenografted with human PC9 cells assessed as reduction in body weight at 10 mg/kg, ip administered once daily for 25 days measured during compound dosing. Type of series: organism-based. To be noted: in vivo, 600 h. The method, boiled down: as §4

By IC50 is commonly meant the midpoint of a concentration-inhibition curve.

Active and inactive are the calls of the source. The rule behind the calls is not given here. Bounds are passed on as bounds.

T2 sequence (P14618 2-531 limits assumed): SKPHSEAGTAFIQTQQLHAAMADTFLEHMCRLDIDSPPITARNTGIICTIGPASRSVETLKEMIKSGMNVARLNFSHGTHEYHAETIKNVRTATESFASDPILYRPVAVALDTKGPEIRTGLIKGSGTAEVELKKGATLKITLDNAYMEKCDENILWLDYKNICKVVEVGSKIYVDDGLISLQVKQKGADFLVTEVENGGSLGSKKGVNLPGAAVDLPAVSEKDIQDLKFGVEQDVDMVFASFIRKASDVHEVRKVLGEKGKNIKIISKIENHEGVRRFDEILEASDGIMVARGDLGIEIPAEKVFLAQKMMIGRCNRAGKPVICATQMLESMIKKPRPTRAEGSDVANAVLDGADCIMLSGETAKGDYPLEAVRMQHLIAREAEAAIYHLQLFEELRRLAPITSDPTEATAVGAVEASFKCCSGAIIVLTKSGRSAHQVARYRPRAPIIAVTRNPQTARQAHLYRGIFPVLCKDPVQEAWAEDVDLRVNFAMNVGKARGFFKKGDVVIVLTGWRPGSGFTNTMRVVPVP

For `C#CC(=O)Nc1ccc(-n2nc(CCC(=O)NC)cc2-c2ccc(-c3ccc(C(F)(F)F)cc3)cc2)cc1`, the concentration for half-maximal inhibition (IC50) was 100 nM in the series with MDA-MB-231, greater than 2000 nM in the series with NCI-H157 and greater than 2000 nM in the series on LNCaP. Further, the outcome (in [1]; on Pyruvate kinase PKM [4]; on Pyruvate kinase PKM [5]; in the series on PC-9 [7]; in the series on PC-9 [8]) was Active. For the same compound, in the series on Mus musculus, the inhibition entry is “Active”. Besides, the inhibition result at Pyruvate kinase PKM [2] was “Dose-dependent effect”. Moreover, the Activity result with PC-9 [3] is “Dose-dependent effect”; in series [9], “Non-Toxic”. In addition, on Pyruvate kinase PKM [6], the inhibition entry was “inactive”.
